The values below come from the array DNA melting data of Ke et al. (doi:10.1101/2024.01.08.574731).

A short description of series [1]: folding enthalpy; higher = less favourable; fluorescence melt of hairpins on a sequencing array, two-state fit. The settings on record: sodium 0.088 M. In outline: (§1)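 To match UV melts, fitted temperatures were raised by 9.35 °C. These fits were bootstrapped two-state models that gave melting temperature and folding enthalpy, combined by inverse variance over four replicates. The input was normalised Cy3 fluorescence of library hairpins with annealed Cy3 and quencher oligos on a sequenced MiSeq flow cell, imaged in 50 mM Na-HEPES pH 8.0, 25 mM NaCl in 2.5 °C steps up to 60 °C.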

Series [2] is described as follows: melting temperature; fluorescence melt of hairpins on a sequencing array, two-state fit, raised by 9.35 °C to match UV melts. The settings on record: sodium 0.088 M. In outline:
as §1

As for GATGACGAAAGTCTAATC ((((((....)))..))), the folding enthalpy in series [1] was -12 kcal/mol. The Tm in series [2] amounted to 29.9 °C.
For GATGACGAAAGTCTGATC ((((((....)))..))), in that order: -12.1 kcal/mol and 33.1 °C.
In the same order, the values of GATGACGCGAAAGCGATC (((..(((....)))))) are -8.64 kcal/mol and 35 °C.
With GATGACGGAAACGCCATC ((((.((....)).)))), the folding enthalpy in series [1] is -32.3 kcal/mol. Moreover, the Tm in series [2] stood at 48.3 °C.
On to GATGACGGAAACGTCACC (.(((((....))))).), for which the folding enthalpy in series [1] is -14.6 kcal/mol. The Tm in series [2] worked out at 40 °C.
For GATGACGGAAACGTTGTC ((..(((....)))..)), in that order: -28.5 kcal/mol and 36.1 °C.
In the same order, the values of GATGAGGGAAACCTTATC (((.(((....))).))) are -28.9 kcal/mol and 35.7 °C.
In the same order, the values of GATGATGAAAATCATC ((((((....)))))) are -29 kcal/mol and 51.2 °C.
For the sequence GATGCACGAAAGTGTATC (((.(((....))).))), in series [1], the folding enthalpy was -31.7 kcal/mol. Also, the Tm in series [2] stood at 54.2 °C.
For GATGCCCGAAAGGGGATC (((.(((....))).))), in that order: -21.9 kcal/mol and 59 °C.
In the same order, the values of GATGCCCGAAAGGGTATC (((.(((....))).))) are -29.8 kcal/mol and 58.2 °C.
For GATGCCGAAAGGCATATC ((((((....)))..))), in that order: -11 kcal/mol and 55.7 °C.
With GATGCCGAAAGGCCATC ((((((....))).))), the folding enthalpy in series [1] is -14.2 kcal/mol. In series [2], the Tm was 46.9 °C.
In the same order, the values of GATGCCGAAAGGCGATC ((((((....))).))) are -15.1 kcal/mol and 50.6 °C.
In the same order, the values of GATGCCGAAAGGCTATC ((((((....))).))) are -13.1 kcal/mol and 43.4 °C.
In the same order, the values of GATGCCGCGAAAGCGATC (((..(((....)))))) are -7.36 kcal/mol and 28 °C.
For GATGCCGGAAACAGCATC (((((.(....).))))), in series [1], the folding enthalpy is -36.8 kcal/mol. In addition, in series [2], the Tm amounted to 46 °C.
On to GATGCCGGAAACGACACC (.((.((....)).)).), for which, in series [1], the folding enthalpy was -13.5 kcal/mol. In addition, the Tm in series [2] turned out to be 24.4 °C.
For GATGCGGGAAACCACACC (.((.((....)).)).), in that order: -12.4 kcal/mol and 26.7 °C.
For GATGCGGGAAACCACATC ((((.((....)).)))), in that order: -35.8 kcal/mol and 44.8 °C.
In the same order, the values of GATGCTGAAAAGCATC ((((((....)))))) are -39.1 kcal/mol and 63 °C.
GATGCTGGAAACAGCACC (.(((((....))))).): the folding enthalpy in series [1] is -14.4 kcal/mol. The Tm in series [2] turned out to be 39.4 °C.
GATGCTGGAAACAGCGTC ((.((((....)))).)): the folding enthalpy in series [1] was -39.7 kcal/mol. Also, the Tm in series [2] came out at 54.5 °C.
For GATGGACGAAAGTCGATC (((.(((....))).))), in that order: -25.9 kcal/mol and 49.6 °C.
In the same order, the values of GATGGCCCGAAAGGGATC (((..(((....)))))) are -11 kcal/mol and 34.3 °C.
For GATGGCGAAAGCCACATC ((((((....)))..))), in that order: -7.73 kcal/mol and 28.8 °C.
GATGGCGAAAGCCAGATC ((((((....)))..))): the folding enthalpy in series [1] is -15.7 kcal/mol. In addition, in series [2], the Tm stood at 50 °C.
For GATGGCGAAAGCCATATC ((((((....)))..))), in that order: -10.6 kcal/mol and 52.5 °C.
For GATGGCGAAAGCCCCATC ((((((....)))..))), in that order: -7.84 kcal/mol and 25.5 °C.
For GATGGCGAAAGCCTCATC ((((((....)))..))), in that order: -8.85 kcal/mol and 30.7 °C.
On to GATGGCGAAAGCCTTATC ((((((....)))..))), for which the folding enthalpy in series [1] was -7.22 kcal/mol. The Tm in series [2] is 25.9 °C.
In the same order, the values of GATGGCGGAAACGCCACC (.(((((....))))).) are -9.71 kcal/mol and 43.6 °C.
For GATGGGCGAAAGCCAATC (((.(((....))).))), in that order: -23.9 kcal/mol and 51.2 °C.
For the sequence GATGGGCGAAAGCCATC (((.(((....)))))), the folding enthalpy in series [1] was -18.2 kcal/mol. For the same sequence, the Tm in series [2] turned out to be 52.5 °C.
For GATGGGGGAAACCCCATC (((((((....))))))), in that order: -31.2 kcal/mol and 65.4 °C.
In the same order, the values of GATGGGGGAAACCTCATC ((((.((....)).)))) are -28.4 kcal/mol and 46.3 °C.
